Test results published in ChEMBL document CHEMBL1287702, “Synthesis, cytotoxicity, and structure-activity relationship (SAR) studies of andrographolide analogues as anti-cancer agent” (Bioorg Med Chem Lett, 2010).
The source made the active and inactive calls. No cut-off for these calls is given here.

Experiments:
U-937 [1] = assay: Antiproliferative activity against human U937 cells assessed as growth inhibition after 48 hrs by MTS-PMS assay; format: functional, cell-based
In short: (§1)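 Cells at 2.5-5.0 × 10^4 per 200 µL were exposed to compounds (0-50 µM) for 48 h at 37 °C, 5% CO₂. MTS (2.0 mg/ml) and PMS (0.92 mg/ml), mixed 10:1, were added for 3 h at 37 °C, and A490 was read. Background was subtracted, viability was taken as a % of untreated, and IC50 was found by graphic extrapolation.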

[2] = Antiproliferative activity against human L-132 cells assessed as growth inhibition after 48 hrs by MTS-PMS assay; format: cell-based, L132; in short: as §1
THP-1 = assay: Antiproliferative activity against human THP1 cells assessed as growth inhibition after 48 hrs by MTS-PMS assay; format: functional, cell-based; in short: as §1
K562 = assay: Antiproliferative activity against human K562 cells assessed as growth inhibition after 48 hrs by MTS-PMS assay; format: functional, cell-based; in short: as §1
[3] = Antiproliferative activity against mouse NIH/3T3 cells assessed as growth inhibition after 48 hrs by MTS-PMS assay; format: cell-based, NIH3T3; in short: as §1
U-937 [4] = assay: Induction of apoptosis in human U937 cell assessed as pre-necrotic cells at IC50 concentration after 24 hrs using Annexin V-FITC staining by flow cytometry relative to untreated control; format: functional
U-937 [5] = assay: Induction of apoptosis in human U937 cell assessed as late apoptotic cells at IC50 concentration after 24 hrs using Annexin V-FITC staining by flow cytometry relative to untreated control; format: functional
U-937 [6] = assay: Induction of apoptosis in human U937 cell assessed as formation of apoptotic bodies with membrane blebbing at IC50 concentration after 24 hrs using Hoechst 33258 staining by confocal microscopic analysis; format: functional, cell-based
U-937 [7] = assay: Induction of apoptosis in human U937 cell assessed as early apoptotic cells at IC50 concentration after 24 hrs using Annexin V-FITC staining by flow cytometry relative to untreated control; format: functional
[8] = Homo sapiens, U-937, 48 h, read-out: IC50
[9] = Homo sapiens, L132, 48 h, read-out: IC50
[10] = Homo sapiens, THP-1, 48 h, read-out: IC50
[11] = Homo sapiens, K562, 48 h, read-out: IC50
[12] = Mus musculus, NIH3T3, 48 h, read-out: IC50

Row | Compound | IC50 (U-937 [1]; [8]) [µM] | IC50 (THP-1; [10]) [µM] | IC50 (K562; [11]) [µM] | IC50 (U-937 [1]; u-937) | IC50 [2, 9] [µM] | IC50 [3, 12] [µM] | other results
1 | C=C1CC[C@@H]2[C@]3(C)COC(C)(C)O[C@@H]3CC[C@@]2(C)[C@@H]1C/C=C1/C(=O)OC[C@H]1OC(=O)/C=C\C(=O)O | – | 14.8 | – | – | 31.1 | – | –
2 | C=C1CC[C@@H]2[C@](C)(CO)[C@H](O)CC[C@@]2(C)[C@@H]1CCC1C(=O)OC[C@H]1OC(=O)CCCC(=O)O (stereo partly specified) | – | – | – | Not Active | – | – | IC50 ([2]; l132): Not Active; IC50 (THP-1; thp-1): Not Active; IC50 (K562; k562): Not Active; IC50 ([3]; nih3t3): Not Active
3 | C=C1CC[C@@H]2[C@](C)(CO)[C@H](O)CC[C@@]2(C)[C@@H]1CCC1C(=O)OC[C@H]1OC(=O)CCC(=O)O (stereo partly specified) | – | – | – | Not Active | – | – | –
4 | C=C1CC[C@@H]2[C@](C)(CO)[C@H](O)CC[C@@]2(C)[C@@H]1C/C=C1/C(=O)OC[C@H]1OC(=O)CCCC(=O)O | 9.76 | 7.53 | 19.6 | – | 19.5 | 22.1 | –
5 | C=C1CC[C@@H]2[C@]3(C)COC(C)(C)O[C@@H]3CC[C@@]2(C)[C@@H]1C/C=C1/C(=O)OC[C@H]1OC(=O)CCC(=O)O | 19.5 | 10 | 31.4 | – | 21.7 | 36.7 | –
6 | C=C1CC[C@@H]2[C@](C)(CO)[C@H](O)CC[C@@]2(C)[C@@H]1C/C=C1/C(=O)OC[C@H]1OC(=O)/C=C\C(=O)O | 9.72 | 7.77 | 42 | – | 12.8 | 11.3 | –

Second part, led by results:

Row | IC50 (U-937 [1]; [8]) [µM] | IC50 (THP-1; [10]) [µM] | IC50 (K562; [11]) [µM] | IC50 (U-937 [1]; u-937) | Compound | IC50 [2, 9] [µM] | IC50 [3, 12] [µM] | other results
7 | 12.9 | 6.69 | 41.9 | – | C=C1CC[C@@H]2[C@](C)(CO)[C@H](O)CC[C@@]2(C)[C@@H]1C/C=C1/C(=O)OC[C@H]1O [ANDROGRAPHOLIDE] | 53.8 | 44.5 | –
8 | 5.47 | 5.84 | 25.3 | – | C=C1CC[C@@H]2[C@](C)(CO)[C@H](O)CC[C@@]2(C)[C@@H]1C/C=C1/C(=O)OC[C@H]1OC(=O)CCC(=O)O | 8.5 | 10.2 | Activity (U-937 [4]): 2.51%; Activity (U-937 [5]): 27.25%; Activity (U-937 [6]): Active; Activity (U-937 [7]): 18.77%
9 | 6.27 | 5.68 | 41.1 | – | C=C1CC[C@@H]2[C@](C)(CO)[C@H](O)CC[C@@]2(C)[C@@H]1C/C=C1/C(=O)OC[C@H]1OC(=O)c1ccccc1C(=O)O | 10.9 | 8.01 | –
10 | – | – | – | Not Active | C=C1CC[C@@H]2[C@](C)(CO)[C@H](O)CC[C@@]2(C)[C@@H]1CCC1C(=O)OC[C@H]1OC(=O)/C=C\C(=O)O (stereo partly specified) | – | – | IC50 ([2]; l132): Not Active; IC50 (THP-1; thp-1): Not Active; IC50 (K562; k562): Not Active; IC50 ([3]; nih3t3): Not Active
11 | 14.6 | 12.2 | 26.9 | – | C=C1CC[C@@H]2[C@]3(C)COC(C)(C)O[C@@H]3CC[C@@]2(C)[C@@H]1C/C=C1/C(=O)OC[C@H]1OC(=O)c1ccccc1C(=O)O | 18.8 | 16 | –
12 | 15.6 | 26.2 | 36.5 | – | C=C1CC[C@@H]2[C@]3(C)COC(C)(C)O[C@@H]3CC[C@@]2(C)[C@@H]1C/C=C1/C(=O)OC[C@H]1OC(=O)CCCC(=O)O | 15.1 | – | –
13 | – | – | – | Not Active | C=C1CC[C@@H]2[C@](C)(CO)[C@H](O)CC[C@@]2(C)[C@@H]1CCC1C(=O)OC[C@H]1OC(=O)c1ccccc1C(=O)O (stereo partly specified) | – | – | IC50 ([2]; l132): Not Active; IC50 (THP-1; thp-1): Not Active; IC50 (K562; k562): Not Active; IC50 ([3]; nih3t3): Not Active
